# Laboratory results from ChEMBL document CHEMBL4715907, “Cytoprotective activities of kinetin purine isosteres” (Bioorg Med Chem, 2021).
# Active and inactive are the calls of the source. No cut-off for these calls is given here.
# Columns and labels:
# SH-SY5Y [1] = assay: Cytoprotective activity against glutamate-induced ATRA-differentiated human SH-SY5Y cells assessed as reduction in cell death at 10 uM after 24 hrs by propidium iodide staining based assay relative to control; assay type: functional; parameters: scale not given: the % may be the effect or the level left
# Summary of the method: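 SH-SY5Y cells (20,000/well) differentiated 48 h with 10 µM ATRA in DMEM/F12 with 1% FBS. Medium replaced by fresh DMEM/F12 with 1% FBS containing test compound at 0.1, 1 or 10 µM; DMSO vehicle as negative control. Cells exposed immediately to 160 mM glutamate for 24 h. Dead cells stained with propidium iodide (1 µg/mL final, 15 min, rt); fluorescence read at ex 535/em 617 nm.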
# [2] = Drug degradation in human liver microsomes at 2 uM measured up to 60 mins by RF-MS analysis; assay type: ADME, Tissue, Microsome; conditions: read-out: Drug degradation
# [3] = Protein binding in human plasma at 10 uM after 4 hrs by RF-MS analysis; assay type: ADME, cell-free; conditions: read-out: PPB (converted)
# GM04663 = assay: Cytoprotective activity in human GM04663 cells assessed as aberrant splicing of ELP1 mRNA expression at 50 uM incubated for 24 hrs by RT-PCR anlaysis; assay type: functional, cell-based
# Summary of the method: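 GM04663 patient fibroblasts, about 500,000 per 10 cm dish in DMEM with 10% FBS, were grown overnight and then treated 24 h at 50 µM, with DMSO vehicle. Total RNA was extracted with Trizol and reverse-transcribed. ELP1 nt 2194–2593 (NM_003640.5) was amplified over 34 cycles with 63.8 °C annealing. Wild-type and aberrant transcripts were quantified by peak area against DNA standards of known size and concentration.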
# [4] = Stability in human liver microsomes assessed as parent compound remaining at 2 uM measured up to 60 mins by RF-MS analysis; assay type: ADME, Microsome; conditions: read-out: Stabilty
# [5] = Apparent permeability of compound in MDCK-MDR1 cells; assay type: ADME, cell-based, Canis lupus familiaris; conditions: dog
# Summary of the method: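 MDCK-MDR1 cells formed monolayers on 1 µm pore Transwell filters, used only if intact by Lucifer Yellow rejection. Cells were washed with HBSS and pre-equilibrated at pH 7.4 for 1 h, then exposed to 10 µM compound in HBSS pH 7.4 for 1 h, apical-to-basal and basal-to-apical. Donor and acceptor were quantified by RapidFire MS/MS (MRM). Papp = (dQ/dt)/(C0 × A), duplicates.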
# SH-SY5Y [6] = assay: Cytoprotective activity against glutamate-induced human ATRA-differentiated SH-SY5Y cells assessed as reduction in oxidative stress […] by dihydroethidium staining based assay; assay type: functional, cell-based; conditions: dose 0.1-10 µM
# [7] = Stability in human plasma assessed as parent compound remaining at 2 uM measured up to 120 mins by RF-MS analysis; assay type: ADME, cell-free; conditions: read-out: Stabilty
# [8] = Apparent permeability of compound in human Caco2 cells; assay type: ADME, cell-based; conditions: Caco-2
# GM04078 [9] = assay: Cytoprotective activity against BSO-induced toxicity in human GM04078 cells assessed as increase in cell viability preincubated for 24 hrs followed by BSO-stimulation and […] by resazurin fluorescence based assay; assay type: functional
# [10] = biological target: T1, Frataxin, mitochondrial (Homo sapiens) (UniProt Q16595); assay: Activation of His6-tagged-thrombin cleavage site-fused FXN (79 to 207 residues) (unknown origin) assessed as increase in Fe-S cluster biosynthesis at 30 to 500 uM by UV-visible spectroscopy relative to control; conditions: dose 30-500 µM
# T1 sequence (whole entry): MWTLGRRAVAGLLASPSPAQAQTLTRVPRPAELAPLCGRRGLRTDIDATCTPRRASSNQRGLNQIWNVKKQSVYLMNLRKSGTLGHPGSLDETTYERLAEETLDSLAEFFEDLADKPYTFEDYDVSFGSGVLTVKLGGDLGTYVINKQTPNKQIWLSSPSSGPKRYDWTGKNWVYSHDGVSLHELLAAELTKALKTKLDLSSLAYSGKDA
# Summary of the method: (§1)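 Mouse ISC machinery reconstituted in vitro from purified proteins under anaerobic conditions. Buffer was 50 mM Tris, 150 mM NaCl, pH 8, with 50 µM apo-ISCU loaded with one equivalent Fe2+, 5 µM NFS1-ISD11-ACP, 5 µM FDX2, 2 µM FDXR and 100 µM NADPH. Compounds in DMSO were tested at 30, 50, 100, 200 and 500; DMSO was equalized. 5 µM FXN served as positive control. Run in triplicate.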
# SH-SY5Y [11] = assay: Cytoprotective activity against glutamate-induced human ATRA-differentiated SH-SY5Y cells from ECACC assessed as reduction in oxidative stress at 10 uM after 24 hrs by dihydroethidium staining based assay; assay type: functional, cell-based
# GM04078 [12] = assay: Cytoprotective activity against BSO-induced toxicity in human GM04078 cells assessed as restoring FXN protein expression at 10 to 50 uM after 48 hrs by Western blot analysis; assay type: functional, cell-based; conditions: dose 10-50 µM
# Summary of the method: (§2)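 GM04078 cells (about 1.4 million per 10 cm dish, DMEM with 10% FBS) were treated 24 h after seeding at 10 and 50 µM and harvested after 48 h. Lysates in Laemmli buffer were normalized by Bradford, 25–40 µg run on 12.5% SDS-PAGE and transferred to PVDF. Blots were probed with anti-frataxin mouse antibody (18A5DB1), actin as loading control, HRP secondary and ECL.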
# GM04078 [13] = assay: Cytoprotective activity against BSO-induced toxicity in human GM04078 cells assessed as increase in cell viability at 10 to 50 uM preincubated for 24 hrs followed by BSO-stimulation and […] by resazurin fluorescence based assay; assay type: functional; conditions: dose 10-50 µM
# GM04078 [14] = assay: Cytoprotective activity against BSO-induced toxicity in human GM04078 cells assessed as restoring FXN protein expression at 10 to 50 uM after 48 hrs by immunodetection assay; assay type: functional, cell-based; conditions: dose 10-50 µM; summary of the method: as §2
# GM04078 [15] = assay: Cytoprotective activity against BSO-induced toxicity in human GM04078 cells assessed as restoring GSH level […] by confocal microscopic method; assay type: functional, cell-based; conditions: time 32.0 hrs
# [16] = biological target: T1, Frataxin, mitochondrial (Homo sapiens); assay: Inhibition of His6-tagged-thrombin cleavage site-fused FXN (79 to 207 residues) (unknown origin) assessed as increase in Fe-S cluster biosynthesis at 30 to 500 uM by UV-visible spectroscopy relative to control; conditions: dose 30-500 µM; summary of the method: as §1
SMILES,"fraction unbound at 4 h, 10 µM [3]",Activity (GM04663),"remaining at 1 h, 2 µM [4]",Papp [5],"remaining at 2 h, 2 µM [7]",Papp [8],other results
Cc1oc2ncnc(NCc3ccco3)c2c1C,0.871,Active,78%,16.3 ×10⁻⁶ cm/s,83%,7.6 ×10⁻⁶ cm/s,"Activity (SH-SY5Y [1]): 10%; metabolised at 1 h, 2 µM [2]: > 50%; Activity (SH-SY5Y [6]): Dose-dependent effect"
Clc1nc(NCc2ccco2)c2[nH]cnc2n1,0.871,,78%,16.3 ×10⁻⁶ cm/s,83%,7.6 ×10⁻⁶ cm/s,
c1coc(CNc2ncnc3cn[nH]c23)c1,0.871,inactive,78%,16.3 ×10⁻⁶ cm/s,83%,7.6 ×10⁻⁶ cm/s,
CN(Cc1ccco1)c1ncnc2c1cnn2C,,inactive,,,,,
c1coc(CNc2ncnc3ccsc23)c1,0.871,Active,78%,16.3 ×10⁻⁶ cm/s,83%,7.6 ×10⁻⁶ cm/s,"metabolised at 1 h, 2 µM [2]: > 50%"
Clc1nc(NCc2ccco2)c2cc[nH]c2n1,0.871,Active,78%,16.3 ×10⁻⁶ cm/s,83%,7.6 ×10⁻⁶ cm/s,
c1coc(CNc2ncnc3occc23)c1,0.871,Active,78%,16.3 ×10⁻⁶ cm/s,83%,7.6 ×10⁻⁶ cm/s,
c1coc(CNc2ncnc3[nH]cnc23)c1 [KINETIN],0.871,,78%,16.3 ×10⁻⁶ cm/s,83%,7.6 ×10⁻⁶ cm/s,
c1coc(CNc2ncnc3sccc23)c1,0.871,Active,78%,16.3 ×10⁻⁶ cm/s,83%,7.6 ×10⁻⁶ cm/s,
c1coc(CNc2nccc3[nH]cnc23)c1,0.871,,78%,16.3 ×10⁻⁶ cm/s,83%,7.6 ×10⁻⁶ cm/s,Activity (GM04078 [9]): Dose-dependent effect; Activity [10]: 0.5%
c1coc(CNc2ncnc3[nH]nnc23)c1,0.871,inactive,78%,16.3 ×10⁻⁶ cm/s,83%,7.6 ×10⁻⁶ cm/s,
Clc1cc2[nH]cnc2c(NCc2ccco2)n1,0.871,,78%,16.3 ×10⁻⁶ cm/s,83%,7.6 ×10⁻⁶ cm/s,Activity (SH-SY5Y [1]): 10%; Activity (SH-SY5Y [11]): Active; Activity (GM04078 [9]): Dose-dependent effect; Activity (SH-SY5Y [6]): Dose-dependent effect; Activity (GM04078 [12]): inactive; Activity (GM04078 [13]): Active; Activity (GM04078 [14]): inactive; Activity (GM04078 [15]): inactive; inhibition [16]: Active
Clc1cc(NCc2ccco2)c2nc[nH]c2n1,0.871,,78%,16.3 ×10⁻⁶ cm/s,83%,7.6 ×10⁻⁶ cm/s,
Cl.c1coc(CNc2ncnc3ccccc23)c1,0.871,Active,78%,16.3 ×10⁻⁶ cm/s,83%,7.6 ×10⁻⁶ cm/s,
Cc1ccc(CN(C)c2ncnc3c2cnn3C)o1,,inactive,,,,,
Clc1nc(NCc2ccco2)c2[nH]ccc2n1,0.871,Active,78%,16.3 ×10⁻⁶ cm/s,83%,7.6 ×10⁻⁶ cm/s,Activity (SH-SY5Y [1]): 10%; Activity (SH-SY5Y [6]): Dose-dependent effect
c1coc(CNc2ccnc3ccnn23)c1,0.871,,78%,16.3 ×10⁻⁶ cm/s,83%,7.6 ×10⁻⁶ cm/s,
c1coc(CNc2ncnc3cc[nH]c23)c1,0.871,Active,78%,16.3 ×10⁻⁶ cm/s,83%,7.6 ×10⁻⁶ cm/s,
Cc1ccc(CNc2ncnc3[nH]ncc23)o1,,inactive,,,,,
Cc1ccc(C(C)Nc2ncnc3c2cnn3C)o1 (configuration not stated),,inactive,,,,,
c1coc(CNc2ncnc3[nH]ccc23)c1,0.871,Active,78%,16.3 ×10⁻⁶ cm/s,83%,7.6 ×10⁻⁶ cm/s,
c1coc(CNc2ccnc3[nH]cnc23)c1,0.871,,78%,16.3 ×10⁻⁶ cm/s,83%,7.6 ×10⁻⁶ cm/s,
